# Results collected from several papers.
# Compare with care: the assays were run in different laboratories.
# Target: Carbonic anhydrase 9 (CA9, Homo sapiens, UniProt Q16790)
# Read-out: enzyme activity
# Mode: inhibitor
Compound,test,quantity,result
Cn1cc(-c2cccc3oc(C(=O)NC4CCCN(CC(=O)Nc5ccc(S(N)(=O)=O)cc5)C4)cc23)nn1 (stereo not shown),,IC50,30.2 nM
NS(=O)(=O)c1ccc(CCNC2=NS(=O)(=O)c3ccc(Cl)cc3N2)cc1,stopped-flow,Ki,37.2 nM
COc1cc(/C=C2/SC(Nc3ccc(S(N)(=O)=O)cc3)=NC2=O)cc(OC)c1OC,,IC50,39.5 nM
Cc1ccc(C(=O)Nc2ccc(C(=O)Nc3cccc(S(N)(=O)=O)c3)cc2)s1,,IC50,409 nM
NS(=O)(=O)c1ccc(-n2nccc2-c2ccc(N3CCCCC3)cc2)cc1,,Ki,227 nM
COc1ccc(C(=O)/C=C/c2cccc3ccccc23)cc1S(N)(=O)=O,,Ki,1640 nM
NS(=O)(=O)c1ccc(-n2nccc2-c2ccc(N3CCOCC3)cc2)cc1,,Ki,245 nM
COc1ccc(C(=O)/C=C/c2cc3c(cc2Br)OCO3)cc1S(N)(=O)=O,,Ki,8170 nM
Cc1ccc(-c2ccc(Nc3ccc(S(N)(=O)=O)cc3)nn2)cc1S(=O)(=O)N1CCCCC1,,IC50,7.94 nM
NS(=O)(=O)c1ccc(NC2=NC(=O)/C(=C\c3ccc(O)cc3)S2)cc1,,IC50,203 nM
